{"data": "Experimental data pooled from the literature", "target": "Serine/threonine-protein kinase PAK 2 (PAK2, Homo sapiens, UniProt Q13177)", "note": "Protocols differ between the studies behind these lines."}
{"Structure (SMILES)": "C#Cc1n[nH]c2c(-c3cn([C@@H](C)c4ccccc4)c(=O)[nH]c3=O)cc(F)cc12", "read-out": "enzyme activity", "action": "inhibitor", "concentration": "0.1 µM", "measurement": "inhibition", "value": "1.7%"}
{"Structure (SMILES)": "COc1cc(Nc2ncc(F)c(Nc3ccc4c(n3)NC(=O)C(C)(C)O4)n2)cc(OC)c1OC", "read-out": "binding", "method": "competition with immobilised ligand", "concentration": "10 µM", "measurement": "inhibition", "value": "64%"}
{"Structure (SMILES)": "C#Cc1n[nH]c2c(-c3cn(C(C)c4ccccn4)c(=O)[nH]c3=O)cc(F)cc12 (stereo not drawn)", "read-out": "enzyme activity", "action": "inhibitor", "concentration": "1 µM", "measurement": "inhibition", "value": "-6.9%"}
{"Structure (SMILES)": "COc1ncccc1-c1cnn2ccc(N3CCN(C(=O)OC(C)C)CC3)nc12", "read-out": "binding", "method": "competition with immobilised ligand", "concentration": "1 µM", "measurement": "remaining binding", "value": "100%"}
{"Structure (SMILES)": "Cn1cncc1[C@](O)(COc1ccc(C#N)cc1-c1ccc(OC(F)(F)F)cc1)c1ccc(C#N)cc1", "read-out": "cell-free assay", "method": "competition with immobilised ligand", "concentration": "1 µM", "measurement": "remaining binding", "value": "93%"}
{"Structure (SMILES)": "Cn1cc(-c2cc(F)cc(N3CCn4c(cc5c4CCCC5)C3=O)c2CO)cc(Nc2ccc(N3CCN(C4COC4)CC3)cn2)c1=O", "read-out": "enzyme activity", "action": "inhibitor", "concentration": "0.1 µM", "measurement": "inhibition", "value": "11%"}
{"Structure (SMILES)": "Nc1ncc(-c2nc(N3CCOCC3)nc(N3CCOCC3)n2)c(C(F)F)n1", "read-out": "binding", "method": "competition with immobilised ligand", "concentration": "10 µM", "measurement": "remaining binding", "value": "58%"}
{"Structure (SMILES)": "O=c1[nH]c2ccccc2n1C1CCN(Cc2ccc(-c3[nH]c4cc5ncnc5cc4nc3-c3ccccc3)cc2)CC1", "read-out": "cell-free assay", "concentration": "0.5 µM", "measurement": "remaining signal", "value": "99.2%"}
{"Structure (SMILES)": "Cn1cc(-c2cccc(N3CCc4c(sc5c4CC(C)(C)C5)C3=O)c2CO)cc(Nc2ccncn2)c1=O", "read-out": "enzyme activity", "action": "inhibitor", "concentration": "1 µM", "measurement": "inhibition", "value": "6%"}
